Data: ChEMBL document CHEMBL1955763, “Antimicrobial activity of sulfonamides containing 5-chloro-2-hydroxybenzaldehyde and 5-chloro-2-hydroxybenzoic acid scaffold” (Eur J Med Chem, 2012)
≈ marks a conversion by molar mass, not a printed value.

Key:
[1] = Selectivity ratio of IC50 for human HepG2 cell sto MIC100 for Mycobacterium kansasii 6509/96; type: functional
[2] = tested on: Mycobacterium kansasii; assay: Antimycobacterial activity against Mycobacterium kansasii 235/80 after 21 days; type: functional; conditions: 235/80, 504 h
In short: (§1)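 Micromethod MIC in Sula semisynthetic medium, with compounds added as DMSO solutions at […]. Incubation at 37 °C. Inocula: M. kansasii 235/80 at dilution 10⁻⁴, clinical isolate 6509/96 at 10⁻⁵.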

[3] = tested on: Mycobacterium tuberculosis; assay: Antimycobacterial activity against Mycobacterium tuberculosis H37Rv 331/88 after 14 days; type: functional; conditions: H37Rv 331/88, 336 h
[4] = tested on: Staphylococcus epidermidis; assay: Antibacterial activity against methicillin-resistant Staphylococcus epidermidis H 6966/08 after 24 hrs by broth microdilution method; type: functional; conditions: H 6966/08, 24 h
In short: (§2)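 Microdilution broth method modified from M07-A07, in Mueller-Hinton broth at pH 7.4 (±0.2). Compounds were dissolved in DMSO. Inoculum was made in sterile water to 0.5 McFarland (1.5 × 10⁸ CFU/mL). MIC was taken as IC₉₀, meaning ≥90% growth reduction versus the drug-free control. Growth was read visually and by absorbance at 540 nm.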

[5] = tested on: Staphylococcus aureus; assay: Antibacterial activity against methicillin-resistant Staphylococcus aureus H 5996/08 after 24 hrs by broth microdilution method; type: functional; conditions: H 5996/08, 24 h; in short: as §2
[6] = tested on: Mycobacterium kansasii; assay: Antimycobacterial activity against Mycobacterium kansasii 6509/96 after 14 days; type: functional; conditions: 6509/96, 336 h; in short: as §1
[7] = tested on: Mycobacterium tuberculosis; assay: Antimycobacterial activity against Mycobacterium tuberculosis H37Rv 331/88 after 21 days; type: functional; conditions: H37Rv 331/88, 504 h
In short: (§3)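 Micromethod in Sula semisynthetic medium, with compounds added as DMSO solutions over a two-fold series from 1000 down to 1. Inoculum for M. avium 330/88 was a 10⁻⁵ dilution. Plates were incubated at 37 °C and MIC was read after 14 and 21 days.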

[8] = Selectivity ratio of IC50 for human HepG2 cell sto MIC90 for Staphylococcus aureus CCM 4516/08; type: functional
[9] = tested on: HepG2; assay: Cytotoxicity against human HepG2 cells after 24 hrs by MTS assay; type: cell-based; conditions: HepG2, 24 h
In short: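 Hep G2 human liver cells (passage 3–4), 10 000 per well, in MEM with 1% glutamine, 10% fetal serum and 1% non-essential amino acids. Compounds were added from DMSO at eight increasing concentrations in quadruplicate. Exposure was 24 h at 37 °C in 5% CO₂, then MTS reagent for 1.5 h. Formazan was read at 490 nm and IC₅₀ derived as 50% of control viability.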

[10] = tested on: Staphylococcus aureus; assay: Antibacterial activity against Staphylococcus aureus CCM 4516/08 after 24 hrs by broth microdilution method; type: functional; conditions: CCM 4516/08, 24 h; in short: as §2
[11] = tested on: Staphylococcus epidermidis; assay: Antibacterial activity against methicillin-resistant Staphylococcus epidermidis H 6966/08 after 48 hrs by broth microdilution method; type: functional; conditions: H 6966/08, 48 h; in short: as §2
[12] = tested on: Staphylococcus aureus; assay: Antibacterial activity against Staphylococcus aureus CCM 4516/08 after 48 hrs by broth microdilution method; type: functional; conditions: CCM 4516/08, 48 h
In short: (§4)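 Broth microdilution modified from standard M07-A07 in Mueller-Hinton broth at pH 7.4 (±0.2). Compounds were dissolved in DMSO. Inoculum in sterile water was adjusted to 0.5 McFarland (1.5 × 10⁸ CFU/mL). MIC was taken as IC₉₀, i.e. ≥90% growth reduction versus control, read visually and spectrophotometrically at 540 nm.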

[13] = tested on: Mycobacterium kansasii; assay: Antimycobacterial activity against Mycobacterium kansasii 6509/96 after 7 days; type: functional; conditions: 6509/96, 168 h; in short: as §1
[14] = tested on: Mycobacterium avium; assay: Antimycobacterial activity against isoniazid-, rifampicin-, ofloxacin-, ethambutol-resistant Mycobacterium avium 330/88 after 14 days; type: functional; conditions: 330/88, 336 h; in short: as §3
[15] = tested on: Staphylococcus aureus; assay: Antibacterial activity against methicillin-resistant Staphylococcus aureus H 5996/08 after 48 hrs by broth microdilution method; type: functional; conditions: H 5996/08, 48 h; in short: as §2
[16] = tested on: Mycobacterium tuberculosis; assay: Antituberculosis activity against Mycobacterium tuberculosis H37Rv after 18 hrs by alamar blue assay; type: functional, organism-based
[17] = tested on: Mycobacterium kansasii; assay: Antimycobacterial activity against Mycobacterium kansasii 235/80 after 14 days; type: functional; conditions: 235/80, 336 h; in short: as §1
[18] = Selectivity ratio of IC50 for human HepG2 cell sto MIC100 for Mycobacterium kansasii 235/80; type: functional
[19] = tested on: Mycobacterium kansasii; assay: Antimycobacterial activity against Mycobacterium kansasii 6509/96 after 21 days; type: functional; conditions: 6509/96, 504 h; in short: as §1
[20] = tested on: Mycobacterium avium; assay: Antimycobacterial activity against isoniazid-, rifampicin-, ofloxacin-, ethambutol-resistant Mycobacterium avium 330/88 after 21 days; type: functional; conditions: 330/88, 504 h; in short: as §3
[21] = tested on: Mycobacterium kansasii; assay: Antimycobacterial activity against Mycobacterium kansasii 235/80 after 7 days; type: functional; conditions: 235/80, 168 h; in short: as §1
[22] = tested on: Mycobacterium avium complex sp.; assay: Antimycobacterial activity against Mycobacterium avium complex; type: functional
[23] = tested on: Escherichia coli; assay: Antibacterial activity against Escherichia coli CCM 4517 after 24 hrs by broth microdilution method; type: functional; conditions: CCM 4517, 24 h; in short: as §4
[24] = tested on: Klebsiella pneumoniae; assay: Antibacterial activity against ESBL-positive Klebsiella pneumoniae J 14368/08 after 24 hrs by broth microdilution method; type: functional; conditions: J 14368/08, 24 h; in short: as §4
[25] = tested on: Aspergillus fumigatus; assay: Antifungal activity against Aspergillus fumigatus 231 after 24 hrs by broth microdilution method; type: functional; conditions: Aspergillus fumigatus, 231, 24 h
In short: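 Microdilution broth per CLSI M27-A3 (yeasts) or M38-A2 (moulds) in RPMI 1640 with glutamine, buffered to pH 7.0 with 0.165 mol MOPS. Compounds were in DMSO. Final inoculum was 5 × 10³ ± 0.2 CFU/mL. Other conditions matched the antibacterial assay, with MIC as IC₉₀ read visually and at 540 nm. Determined twice, in duplicate.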

[26] = tested on: Klebsiella pneumoniae; assay: Antibacterial activity against Klebsiella pneumoniae D 11750/08 after 24 hrs by broth microdilution method; type: functional; conditions: D 11750/08, 24 h; in short: as §4
[27] = tested on: Pseudomonas aeruginosa; assay: Antibacterial activity against Pseudomonas aeruginosa CCM 1961 after 24 hrs by broth microdilution method; type: functional; conditions: CCM 1961, 24 h; in short: as §4
[28] = Selectivity ratio of IC50 for human HepG2 cell sto MIC90 for methicillin-resistant Staphylococcus aureus H 5996/08; type: functional

Compound: Nc1ccc(S(=O)(=O)Nc2nccs2)cc1 [SULFATHIAZOLE]
- Ratio [1]: 1040.3
- MIC [2]: 4 µM (≈ 1.02 µg/mL)
- MIC [3]: 32 µM (≈ 8.17 µg/mL)
- MIC [4]: > 500 µM
- MIC [5]: 62.5 µM (≈ 16 µg/mL)
- MIC [6]: 2 µM (≈ 0.511 µg/mL)
- MIC [7]: 62.5 µM (≈ 16 µg/mL)
- Ratio [8]: 33.2
- IC50 [9]: 4160 µM
- MIC [10]: 31.2 µM (≈ 7.98 µg/mL)
- MIC [11]: > 500 µM
- MIC [12]: 62.5 µM (≈ 16 µg/mL)
- MIC [13]: 1 µM (≈ 0.255 µg/mL)
- MIC [14]: 62.5 µM (≈ 16 µg/mL)
- MIC [15]: 125 µM (≈ 31.9 µg/mL)
- IC50 [16]: ≥ 5 µM
- MIC [17]: 4 µM (≈ 1.02 µg/mL)
- Ratio [18]: 1040.3
- MIC [19]: 2 µM (≈ 0.511 µg/mL)
- MIC [20]: 62.5 µM (≈ 16 µg/mL)
- MIC [21]: 2 µM (≈ 0.511 µg/mL)

Compound: Cc1cc(NS(=O)(=O)c2ccc(N)cc2)no1 [SULFAMETHOXAZOLE]
- Ratio [1]: 163.9
- MIC [2]: 16 µM (≈ 4.05 µg/mL)
- MIC50 [22]: 30 µg/mL (≈ 118 µM)
- MIC80 [22]: 30 µg/mL (≈ 118 µM)
- MIC [23]: ≥ 500 µM
- MIC [3]: 32 µM (≈ 8.11 µg/mL)
- MIC [4]: 250 µM (≈ 63.3 µg/mL)
- MIC [24]: ≥ 500 µM
- MIC [25]: 250 µM (≈ 63.3 µg/mL)
- MIC [5]: 62.5 µM (≈ 15.8 µg/mL)
- MIC [6]: 4 µM (≈ 1.01 µg/mL)
- MIC [7]: 32 µM (≈ 8.11 µg/mL)
- Ratio [8]: 5.2
- IC50 [9]: 2620 µM
- MIC [10]: 250 µM (≈ 63.3 µg/mL)
- MIC [11]: 500 µM (≈ 127 µg/mL)
- MIC [12]: 500 µM (≈ 127 µg/mL)
- MIC [13]: 4 µM (≈ 1.01 µg/mL)
- MIC [14]: 32 µM (≈ 8.11 µg/mL)
- MIC [15]: 250 µM (≈ 63.3 µg/mL)
- MIC [26]: ≥ 500 µM
- MIC [17]: 16 µM (≈ 4.05 µg/mL)
- Ratio [18]: 163.9
- MIC [27]: ≥ 500 µM
- MIC [19]: 4 µM (≈ 1.01 µg/mL)
- Ratio [28]: 5.2
- MIC [20]: 62.5 µM (≈ 15.8 µg/mL)
- MIC [21]: 8 µM (≈ 2.03 µg/mL)
